Values after ≈ are worked out from the molar mass of the structure shown.
Key:
Assay type in all cases: functional
Clostridioides difficile [1] = assay: Antibacterial activity against Clostridium difficile IQCC 23903 after 16 hrs by two-fold serial dilution method; details: IQCC 23903, 16 h
How it was run: (§1)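 CLSI agar dilution MIC. Compounds are dissolved in 50% water in DMSO as a stock, twofold serially diluted in sterile water, then diluted 10-fold into Mueller-Hinton agar. Organisms are grown in MH broth at 35 °C for 8 h and adjusted to 0.5 McFarland. They are applied to the drug-containing plates by multipoint inoculator and incubated at 35 °C for 16 h. Vancomycin and demethylvancomycin serve as controls.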

Clostridioides difficile [2] = assay: Antibacterial activity against Clostridium difficile ATCC 700792 after 16 hrs by two-fold serial dilution method; details: ATCC 700792, 16 h; how it was run: as §1
[3] = Antibacterial activity against Clostridium difficile ATCC 43255 after 16 hrs by two-fold serial dilution method; details: Clostridioides difficile, ATCC 43255, 16 h; how it was run: as §1
Enterococcus faecalis = assay: Antibacterial activity against Enterococcus faecalis ATCC 700802 after 16 hrs by two-fold serial dilution method; details: ATCC 700802, 16 h; how it was run: as §1
Clostridioides difficile [4] = assay: Antibacterial activity against Clostridium difficile ATCC 700057 after 16 hrs by two-fold serial dilution method; details: ATCC 700057, 16 h; how it was run: as §1
Clostridioides difficile [5] = assay: Ratio of MIC for vancomycin to compound MIC for Clostridium difficile ATCC 700057 after 16 hrs by two-fold serial dilution method
Clostridioides difficile [6] = assay: Ratio of MIC for demethylvancomycin to compound MIC for Clostridium difficile ATCC 700792 after 16 hrs by two-fold serial dilution method
Clostridioides difficile [7] = assay: Ratio of MIC for demethylvancomycin to compound MIC for Clostridium difficile IQCC 23903 after 16 hrs by two-fold serial dilution method
Clostridioides difficile [8] = assay: Ratio of MIC for demethylvancomycin to compound MIC for Clostridium difficile ATCC 43255 after 16 hrs by two-fold serial dilution method
Clostridioides difficile [9] = assay: Ratio of MIC for vancomycin to compound MIC for Clostridium difficile IQCC 23903 after 16 hrs by two-fold serial dilution method
Clostridioides difficile [10] = assay: Ratio of MIC for vancomycin to compound MIC for Clostridium difficile ATCC 700792 after 16 hrs by two-fold serial dilution method
Clostridioides difficile [11] = assay: Ratio of MIC for vancomycin to compound MIC for Clostridium difficile ATCC 43255 after 16 hrs by two-fold serial dilution method
Clostridioides difficile [12] = assay: Ratio of MIC for demethylvancomycin to compound MIC for Clostridium difficile ATCC 700057 after 16 hrs by two-fold serial dilution method

COc1ccc(CN[C@@]2(C)C[C@H](O[C@H]3[C@H](Oc4c5cc6cc4Oc4ccc(cc4Cl)[C@@H](O)[C@@H](NC(=O)[C@H](N)CC(C)C)C(=O)N[C@@H](CC(N)=O)C(=O)N[C@H]6C(=O)N[C@H]4C(=O)N[C@H](C(=O)N[C@H](C(=O)O)c6cc(O)cc(O)c6-c6cc4ccc6O)[C@H](O)c4ccc(c(Cl)c4)O5)O[C@H](CO)[C@@H](O)[C@@H]3O)O[C@@H](C)[C@H]2O)cc1
MIC (Clostridioides difficile [1]): 0.5 µg/mL (≈ 0.321 µM) | MIC (Clostridioides difficile [2]): 1 µg/mL (≈ 0.643 µM) | MIC [3]: 0.5 µg/mL (≈ 0.321 µM) | MIC (Enterococcus faecalis): 16 µg/mL (≈ 10.3 µM) | MIC (Clostridioides difficile [4]): 0.5 µg/mL (≈ 0.321 µM)

CC(C)C[C@@H](N)C(=O)N[C@H]1C(=O)N[C@@H](CC(N)=O)C(=O)N[C@H]2C(=O)N[C@H]3C(=O)N[C@H](C(=O)N[C@H](C(=O)O)c4cc(O)cc(O)c4-c4cc3ccc4O)[C@H](O)c3ccc(c(Cl)c3)Oc3cc2cc(c3O[C@@H]2O[C@H](CO)[C@@H](O)[C@H](O)[C@H]2O[C@H]2C[C@](C)(NCc3ccc(F)cc3)[C@H](O)[C@H](C)O2)Oc2ccc(cc2Cl)[C@H]1O
MIC (Clostridioides difficile [1]): 0.5 µg/mL (≈ 0.324 µM) | MIC (Clostridioides difficile [2]): 0.5 µg/mL (≈ 0.324 µM) | MIC [3]: 0.5 µg/mL (≈ 0.324 µM) | MIC (Enterococcus faecalis): 16 µg/mL (≈ 10.4 µM) | MIC (Clostridioides difficile [4]): 0.5 µg/mL (≈ 0.324 µM)

CC(C)C[C@@H](N)C(=O)N[C@H]1C(=O)N[C@@H](CC(N)=O)C(=O)N[C@H]2C(=O)N[C@H]3C(=O)N[C@H](C(=O)N[C@H](C(=O)O)c4cc(O)cc(O)c4-c4cc3ccc4O)[C@H](O)c3ccc(c(Cl)c3)Oc3cc2cc(c3O[C@@H]2O[C@H](CO)[C@@H](O)[C@H](O)[C@H]2O[C@H]2C[C@](C)(NCc3ccc(Cl)cc3)[C@H](O)[C@H](C)O2)Oc2ccc(cc2Cl)[C@H]1O
Ratio (Clostridioides difficile [5]): 2 | MIC (Clostridioides difficile [1]): 0.25 µg/mL (≈ 0.16 µM) | Ratio (Clostridioides difficile [6]): 2 | Ratio (Clostridioides difficile [7]): 2 | MIC (Clostridioides difficile [2]): 0.25 µg/mL (≈ 0.16 µM) | MIC [3]: 0.25 µg/mL (≈ 0.16 µM) | Ratio (Clostridioides difficile [8]): 2 | MIC (Enterococcus faecalis): 16 µg/mL (≈ 10.3 µM) | Ratio (Clostridioides difficile [9]): 2 | MIC (Clostridioides difficile [4]): 0.5 µg/mL (≈ 0.321 µM) | Ratio (Clostridioides difficile [10]): 2 | Ratio (Clostridioides difficile [11]): 2 | Ratio (Clostridioides difficile [12]): 2

CC(C)C[C@@H](N)C(=O)N[C@H]1C(=O)N[C@@H](CC(N)=O)C(=O)N[C@H]2C(=O)N[C@H]3C(=O)N[C@H](C(=O)N[C@H](C(=O)O)c4cc(O)cc(O)c4-c4cc3ccc4O)[C@H](O)c3ccc(c(Cl)c3)Oc3cc2cc(c3O[C@@H]2O[C@H](CO)[C@@H](O)[C@H](O)[C@H]2O[C@H]2C[C@](C)(NCc3cc4ccccc4o3)[C@H](O)[C@H](C)O2)Oc2ccc(cc2Cl)[C@H]1O
MIC (Clostridioides difficile [1]): 0.5 µg/mL (≈ 0.319 µM) | MIC (Clostridioides difficile [2]): 1 µg/mL (≈ 0.639 µM) | MIC [3]: 1 µg/mL (≈ 0.639 µM) | MIC (Enterococcus faecalis): 8 µg/mL (≈ 5.11 µM) | MIC (Clostridioides difficile [4]): 0.5 µg/mL (≈ 0.319 µM)

CC(C)C[C@@H](N)C(=O)N[C@H]1C(=O)N[C@@H](CC(N)=O)C(=O)N[C@H]2C(=O)N[C@H]3C(=O)N[C@H](C(=O)N[C@H](C(=O)O)c4cc(O)cc(O)c4-c4cc3ccc4O)[C@H](O)c3ccc(c(Cl)c3)Oc3cc2cc(c3O[C@@H]2O[C@H](CO)[C@@H](O)[C@H](O)[C@H]2O[C@H]2C[C@](C)(NCc3ccco3)[C@H](O)[C@H](C)O2)Oc2ccc(cc2Cl)[C@H]1O
MIC (Clostridioides difficile [1]): 0.5 µg/mL (≈ 0.33 µM) | MIC (Clostridioides difficile [2]): 0.5 µg/mL (≈ 0.33 µM) | MIC [3]: 0.5 µg/mL (≈ 0.33 µM) | MIC (Enterococcus faecalis): 32 µg/mL (≈ 21.1 µM) | MIC (Clostridioides difficile [4]): 0.5 µg/mL (≈ 0.33 µM)

CC(C)C[C@@H](N)C(=O)N[C@H]1C(=O)N[C@@H](CC(N)=O)C(=O)N[C@H]2C(=O)N[C@H]3C(=O)N[C@H](C(=O)N[C@H](C(=O)O)c4cc(O)cc(O)c4-c4cc3ccc4O)[C@H](O)c3ccc(c(Cl)c3)Oc3cc2cc(c3O[C@@H]2O[C@H](CO)[C@@H](O)[C@H](O)[C@H]2O[C@H]2C[C@](C)(NCc3cccs3)[C@H](O)[C@H](C)O2)Oc2ccc(cc2Cl)[C@H]1O
MIC (Clostridioides difficile [1]): 0.5 µg/mL (≈ 0.326 µM) | MIC (Clostridioides difficile [2]): 0.5 µg/mL (≈ 0.326 µM) | MIC [3]: 0.5 µg/mL (≈ 0.326 µM) | MIC (Enterococcus faecalis): 32 µg/mL (≈ 20.9 µM) | MIC (Clostridioides difficile [4]): 0.5 µg/mL (≈ 0.326 µM)

CCCCCCCCCCCCCN[C@@]1(C)C[C@H](O[C@H]2[C@H](Oc3c4cc5cc3Oc3ccc(cc3Cl)[C@@H](O)[C@@H](NC(=O)[C@H](N)CC(C)C)C(=O)N[C@@H](CC(N)=O)C(=O)N[C@H]5C(=O)N[C@H]3C(=O)N[C@H](C(=O)N[C@H](C(=O)O)c5cc(O)cc(O)c5-c5cc3ccc5O)[C@H](O)c3ccc(c(Cl)c3)O4)O[C@H](CO)[C@@H](O)[C@@H]2O)O[C@@H](C)[C@H]1O
MIC (Clostridioides difficile [1]): 1 µg/mL (≈ 0.618 µM) | MIC (Clostridioides difficile [2]): 2 µg/mL (≈ 1.24 µM) | MIC [3]: 1 µg/mL (≈ 0.618 µM) | MIC (Enterococcus faecalis): 4 µg/mL (≈ 2.47 µM) | MIC (Clostridioides difficile [4]): 2 µg/mL (≈ 1.24 µM)

CC(C)=CCC/C(C)=C/CN[C@@]1(C)C[C@H](O[C@H]2[C@H](Oc3c4cc5cc3Oc3ccc(cc3Cl)[C@@H](O)[C@@H](NC(=O)[C@H](N)CC(C)C)C(=O)N[C@@H](CC(N)=O)C(=O)N[C@H]5C(=O)N[C@H]3C(=O)N[C@H](C(=O)N[C@H](C(=O)O)c5cc(O)cc(O)c5-c5cc3ccc5O)[C@H](O)c3ccc(c(Cl)c3)O4)O[C@H](CO)[C@@H](O)[C@@H]2O)O[C@@H](C)[C@H]1O
MIC (Clostridioides difficile [1]): 0.5 µg/mL (≈ 0.318 µM) | MIC (Clostridioides difficile [2]): 0.5 µg/mL (≈ 0.318 µM) | MIC [3]: 0.5 µg/mL (≈ 0.318 µM) | MIC (Enterococcus faecalis): 16 µg/mL (≈ 10.2 µM) | MIC (Clostridioides difficile [4]): 0.5 µg/mL (≈ 0.318 µM)

CC(C)CCN[C@@]1(C)C[C@H](O[C@H]2[C@H](Oc3c4cc5cc3Oc3ccc(cc3Cl)[C@@H](O)[C@@H](NC(=O)[C@H](N)CC(C)C)C(=O)N[C@@H](CC(N)=O)C(=O)N[C@H]5C(=O)N[C@H]3C(=O)N[C@H](C(=O)N[C@H](C(=O)O)c5cc(O)cc(O)c5-c5cc3ccc5O)[C@H](O)c3ccc(c(Cl)c3)O4)O[C@H](CO)[C@@H](O)[C@@H]2O)O[C@@H](C)[C@H]1O
MIC (Clostridioides difficile [1]): 0.5 µg/mL (≈ 0.332 µM) | MIC (Clostridioides difficile [2]): 1 µg/mL (≈ 0.664 µM) | MIC [3]: 1 µg/mL (≈ 0.664 µM) | MIC (Enterococcus faecalis): 32 µg/mL (≈ 21.3 µM) | MIC (Clostridioides difficile [4]): 1 µg/mL (≈ 0.664 µM)

CC(C)C[C@@H](N)C(=O)N[C@H]1C(=O)N[C@@H](CC(N)=O)C(=O)N[C@H]2C(=O)N[C@H]3C(=O)N[C@H](C(=O)N[C@H](C(=O)O)c4cc(O)cc(O)c4-c4cc3ccc4O)[C@H](O)c3ccc(c(Cl)c3)Oc3cc2cc(c3O[C@@H]2O[C@H](CO)[C@@H](O)[C@H](O)[C@H]2O[C@H]2C[C@](C)(NCC3CCCCC3)[C@H](O)[C@H](C)O2)Oc2ccc(cc2Cl)[C@H]1O
MIC (Clostridioides difficile [1]): 0.5 µg/mL (≈ 0.326 µM) | MIC (Clostridioides difficile [2]): 1 µg/mL (≈ 0.653 µM) | MIC [3]: 1 µg/mL (≈ 0.653 µM) | MIC (Enterococcus faecalis): 16 µg/mL (≈ 10.4 µM) | MIC (Clostridioides difficile [4]): 0.5 µg/mL (≈ 0.326 µM)

CCC(CC)CN[C@@]1(C)C[C@H](O[C@H]2[C@H](Oc3c4cc5cc3Oc3ccc(cc3Cl)[C@@H](O)[C@@H](NC(=O)[C@H](N)CC(C)C)C(=O)N[C@@H](CC(N)=O)C(=O)N[C@H]5C(=O)N[C@H]3C(=O)N[C@H](C(=O)N[C@H](C(=O)O)c5cc(O)cc(O)c5-c5cc3ccc5O)[C@H](O)c3ccc(c(Cl)c3)O4)O[C@H](CO)[C@@H](O)[C@@H]2O)O[C@@H](C)[C@H]1O
MIC (Clostridioides difficile [1]): 2 µg/mL (≈ 1.32 µM) | MIC (Clostridioides difficile [2]): 2 µg/mL (≈ 1.32 µM) | MIC [3]: 2 µg/mL (≈ 1.32 µM) | MIC (Enterococcus faecalis): 32 µg/mL (≈ 21.1 µM) | MIC (Clostridioides difficile [4]): 2 µg/mL (≈ 1.32 µM)

CC(C)C[C@@H](N)C(=O)N[C@@H]1C(=O)N[C@@H](CC(N)=O)C(=O)N[C@H]2C(=O)N[C@H]3C(=O)N[C@H](C(=O)N[C@H](C(=O)O)c4cc(O)cc(O)c4-c4cc3ccc4O)[C@H](O)c3ccc(c(Cl)c3)Oc3cc2cc(c3O[C@@H]2O[C@H](CO)[C@@H](O)[C@H](O)[C@H]2O[C@H]2C[C@](C)(N)C(O)[C@H](C)O2)Oc2ccc(cc2Cl)[C@H]1O (stereo partly drawn) [DEMETHYLVANCOMYCIN]
MIC (Clostridioides difficile [1]): 0.5 µg/mL (≈ 0.348 µM) | MIC (Clostridioides difficile [2]): 0.5 µg/mL (≈ 0.348 µM) | MIC [3]: 0.5 µg/mL (≈ 0.348 µM) | MIC (Enterococcus faecalis): > 32 µg/mL | MIC (Clostridioides difficile [4]): 0.5 µg/mL (≈ 0.348 µM)

CN[C@H](CC(C)C)C(=O)N[C@H]1C(=O)N[C@@H](CC(N)=O)C(=O)N[C@H]2C(=O)N[C@H]3C(=O)N[C@H](C(=O)N[C@H](C(=O)O)c4cc(O)cc(O)c4-c4cc3ccc4O)[C@H](O)c3ccc(c(Cl)c3)Oc3cc2cc(c3O[C@@H]2O[C@H](CO)[C@@H](O)[C@H](O)[C@H]2O[C@H]2C[C@](C)(N)[C@H](O)[C@H](C)O2)Oc2ccc(cc2Cl)[C@H]1O [VANCOMYCIN]
MIC (Clostridioides difficile [1]): 0.5 µg/mL (≈ 0.345 µM) | MIC (Clostridioides difficile [2]): 1 µg/mL (≈ 0.69 µM) | MIC [3]: 1 µg/mL (≈ 0.69 µM) | MIC (Enterococcus faecalis): 32 µg/mL (≈ 22.1 µM) | MIC (Clostridioides difficile [4]): 0.5 µg/mL (≈ 0.345 µM)
